Only some compounds are listed: those with a hit (about 1.5% of all), similar ones and a draw of the others.
C8 TRAIL sens = caspase-8 TRAIL sensitization. AID 624354. 360,000 tested, 1% active. inhibition (viability loss, TRAIL sensitization), % at 10 µM. NB7+C8 cells + TRAIL, ATPlite viability luminescence;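 active = compounds causing at least 50% loss of cell viability in the single-dose screen, relative to plate controls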
FLuc inh counter = Photinus pyralis luciferase inhibition counter-screen; P08659; ATPLite firefly luciferase biochemical luminescence, 10 min; inhibition, % at 10 µM; 200,000 tested, 1.5% active; AID 1006;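 active = inhibition above about 50% when tested at 10 µM, limit read from the data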
Target sequence (P08659 whole entry, looked up): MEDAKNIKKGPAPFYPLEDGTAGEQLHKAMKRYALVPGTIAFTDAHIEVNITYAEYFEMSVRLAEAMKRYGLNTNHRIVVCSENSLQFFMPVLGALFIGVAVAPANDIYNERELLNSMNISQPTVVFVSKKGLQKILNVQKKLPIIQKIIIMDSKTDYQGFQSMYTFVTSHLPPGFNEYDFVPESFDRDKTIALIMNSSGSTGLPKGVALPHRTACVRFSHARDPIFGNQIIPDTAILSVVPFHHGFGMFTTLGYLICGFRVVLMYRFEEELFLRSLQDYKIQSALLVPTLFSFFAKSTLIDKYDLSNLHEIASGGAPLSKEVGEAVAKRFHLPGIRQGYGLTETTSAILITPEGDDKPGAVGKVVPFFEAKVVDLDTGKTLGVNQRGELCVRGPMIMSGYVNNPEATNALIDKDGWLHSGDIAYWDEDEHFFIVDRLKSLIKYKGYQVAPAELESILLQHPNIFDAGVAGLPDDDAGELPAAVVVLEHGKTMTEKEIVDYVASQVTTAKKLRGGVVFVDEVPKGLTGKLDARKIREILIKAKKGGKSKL
FLuc stim CS = affects firefly luciferase, flagging false hits in luciferase stimulation screens. P08659. ATPlite luciferase biochemical, luminescence, 10 min; 0 = ATP-free wells, 1 = DMSO control. activation factor at 10 µM. 200,000 tested, under 10 active;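 active = luciferase activation factor, scaled between plate controls, of at least 2 with compound at 10 µM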
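System: luciferase plus luciferin reagent, cell-free; medium: PBS as buffer for the ATP substrate; dosing: test compounds dosed from 2 mM stocks in 100% DMSO; timing: 10 min post-reagent at room temperature; measured by: luminescence measurement of luciferase light output; evaluation: luciferase activation, seen as luminescence increase over controls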
PPC-1+TRAIL kill = kills PPC-1 cancer cells in the presence of TRAIL. PPC-1 cells + TRAIL, ATPLite viability luminescence. cell killing (% activity), % at 4 µM or 5 µM. 220,000 tested, 0.41% active;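 active = cell killing above 50% in the first pass at 4 µM, then a duplicate retest at 5 µM averaging 50% or more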
Each line names hits and unclear results; the compound was inactive in the other large screens; ! = not confirmed by another sample.

C[C@H](CO)N1C[C@H](C)[C@@H](CN(C)S(=O)(=O)c2ccc(F)cc2)Oc2ccc(NC(=O)C3CCCCC3)cc2C1=O	none (no result: FLuc inh counter, FLuc stim CS, PPC-1+TRAIL kill)
CCCCn1c(N)c(N(C)C(=O)c2ccc(Br)o2)c(=O)[nH]c1=O	none (no result: FLuc inh counter, FLuc stim CS, PPC-1+TRAIL kill)
CN(C)c1ccc(C(=O)/C=C/c2ccco2)cc1	C8 TRAIL sens 54, FLuc inh counter 91
O=C(COC(=O)CCS(=O)(=O)c1ccccc1)NC(=O)c1ccc(OC(F)F)cc1	none (no result: FLuc inh counter, FLuc stim CS, PPC-1+TRAIL kill)
O=[N+]([O-])c1cccc(C=NNc2ccc3ccccc3n2)c1O	C8 TRAIL sens 57 (no result: FLuc inh counter, FLuc stim CS, PPC-1+TRAIL kill)
O=C(/C=C/c1ccco1)c1ccc(O)cc1	none (no result: C8 TRAIL sens)
COc1cc(NC(=O)/C=C/c2ccccc2[N+](=O)[O-])cc(OC)c1	none
O=C(CSc1nnc(NC(=O)c2ccc(F)cc2)s1)NCc1ccco1	C8 TRAIL sens 56 (no result: FLuc inh counter, FLuc stim CS, PPC-1+TRAIL kill)
CN(C)c1ccnc2c[cH-]cc12.[Fe].c1ccc(-[c-]2[c-](-c3ccccc3)[c-](-c3ccccc3)[c-](-c3ccccc3)[c-]2-c2ccccc2)cc1 (stereo unspecified)	C8 TRAIL sens 89! (no result: FLuc inh counter, FLuc stim CS)
CCOC(=O)N1CCN(C(=O)COC(=O)c2ccc(Cl)nc2)CC1	none (no result: FLuc inh counter, FLuc stim CS, PPC-1+TRAIL kill)
Cc1ccc(-c2cc3onc(-c4ccccc4)c3c(=O)n2C)cc1	C8 TRAIL sens 78 (no result: FLuc inh counter, FLuc stim CS, PPC-1+TRAIL kill)
O=C(NC(=S)NCc1ccc(-c2nc3ccccc3s2)cc1)c1ccco1	none
CCCCc1ccc(-c2ccc(Br)cc2O)nc1	none
O=C(CN(C1CCCCC1)S(=O)(=O)c1ccccc1)NCC1CCCO1 (stereo unspecified)	none (no result: FLuc inh counter, FLuc stim CS, PPC-1+TRAIL kill)
CCN1CCN(c2ccc(S(=O)(=O)N3CCCCC3)cc2NC(=O)c2ccc([N+](=O)[O-])o2)CC1	C8 TRAIL sens 55 (no result: FLuc inh counter, FLuc stim CS, PPC-1+TRAIL kill)
c1ccc(-c2noc(CC3CCCCC3)n2)nc1	FLuc inh counter 52
Cc1ccc(C(=O)OCC(=O)c2cc(C)n(CC3CCCO3)c2C)cc1 (stereo unspecified)	none
Cc1nc(NC(=S)NC(=O)c2cccs2)ccc1Br	FLuc inh counter 58
O=C(/C=C/c1ccccc1[N+](=O)[O-])Nc1ccccc1	FLuc inh counter 50
Cc1cc(C(=O)COC(=O)c2ccccc2NCCO)c(C)n1CC1CCCO1 (stereo unspecified)	none (no result: FLuc inh counter, FLuc stim CS, PPC-1+TRAIL kill)
Cc1ccc(-c2nc(-c3ccccn3)no2)cc1[N+](=O)[O-]	C8 TRAIL sens 52 (no result: FLuc inh counter, FLuc stim CS)
Oc1ccc(-c2nccc(-c3ccccn3)n2)cc1	none (no result: FLuc inh counter, FLuc stim CS, PPC-1+TRAIL kill)
NC(CSC(c1ccccc1)(c1ccccc1)c1ccc2c(c1)OCO2)C(=O)O (stereo unspecified)	none (no result: FLuc inh counter, FLuc stim CS, PPC-1+TRAIL kill)
CC(C)C[C@H](NC(=O)c1nc[nH]c1C(=O)NCCCCCNC(=O)OC(C)(C)C)C(=O)OC(C)(C)C	none
Cc1ccc(NC(=O)c2cccc(-n3cnnn3)c2)cc1Cl	none (no result: FLuc inh counter, FLuc stim CS, PPC-1+TRAIL kill)
O=C(CN(C1CCCCC1)S(=O)(=O)c1ccc(F)cc1)NCC1CCCO1 (stereo unspecified)	C8 TRAIL sens 94 (no result: FLuc inh counter, FLuc stim CS, PPC-1+TRAIL kill)
COc1cc(O)cc(/C=C/c2ccccc2)c1	none (no result: FLuc inh counter, FLuc stim CS, PPC-1+TRAIL kill)
Cc1ccc2nc(NC(=S)NC(=O)c3ccc(OC(C)C)cc3)sc2c1	none (no result: FLuc inh counter, FLuc stim CS, PPC-1+TRAIL kill)
COc1ccc(-c2cnnc(N/N=C/c3ccc(O)c(O)c3)n2)cc1	FLuc inh counter 85
CN(Cc1ccccc1)C(=O)c1ccc(Nc2nc(C(N)Cc3ccccc3)cs2)nc1 (stereo unspecified)	none (no result: FLuc inh counter, FLuc stim CS, PPC-1+TRAIL kill)
O=C1[C@H]2[C@@H](/C=C/c3ccccc3)N3C(=O)CN(CC4CC4)C(=O)[C@@]3(Cc3ccccc3)[C@H]2C(=O)N1c1ccccc1	C8 TRAIL sens 55 (no result: FLuc inh counter, FLuc stim CS, PPC-1+TRAIL kill)
Fc1cccc(/C=N/Nc2ccc3ccccc3n2)c1	FLuc inh counter 71
O=C(N/N=C/c1cccc([N+](=O)[O-])c1O)c1cccs1	FLuc inh counter 67
O=C(NC(=S)Nc1nc2ccccc2s1)c1ccco1	C8 TRAIL sens 77, FLuc inh counter 80
COC(=O)Cc1ccc(NC(=S)N2CCCC(CO)C2)cc1 (stereo unspecified)	C8 TRAIL sens 75, FLuc inh counter 93, PPC-1+TRAIL kill 63
COc1ccc(CN2CCN(C(=O)c3c(-c4ccccc4)noc3C)CC2)cc1F	none (no result: FLuc inh counter, FLuc stim CS, PPC-1+TRAIL kill)
Cc1ccc2nc(NC(=O)CCCC(=O)O)sc2c1	FLuc inh counter 66
COc1ccc(N2CCN(C(=O)CNC(=O)c3nn(-c4ccc(OC)cc4)c(=O)c4ccccc34)CC2)cc1	none (no result: FLuc inh counter, FLuc stim CS, PPC-1+TRAIL kill)
CCN1CCN(C2=C(NS(=O)(=O)c3ccc(Br)cc3)C(=O)c3ccccc3C2=O)CC1	none (no result: FLuc inh counter, FLuc stim CS, PPC-1+TRAIL kill)
